Laboratory results reported in ChEMBL document CHEMBL1153518 (J Med Chem, 2009).

How the values were obtained:
Human alphaherpesvirus 2 = assay: Antiviral activity against HSV2 G infected in HEL cells assessed as inhibition of virus-induced cytopathicity; assay type: functional, organism-based; conditions: Human alphaherpesvirus 2, strain G
How it was run: (§1)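 Confluent human embryonic lung fibroblast monolayers inoculated with 100 CCID50 virus. After 1–2 h adsorption, residual virus was removed and cultures were incubated with varying compound concentrations. Cytopathicity was scored once untreated infected controls reached full cytopathicity.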

[1] = test system: Human immunodeficiency virus 1; assay: Antiviral activity against HIV1 3B/Lai infected in human MT4 cells assessed as suppression of p24 production after 3 days; assay type: functional, organism-based; conditions: Human immunodeficiency virus 1, 3B/Lai, MT4, 72 h
How it was run: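 MT-4 cells (1 × 10^4 cells/mL) in fresh medium infected with X4LAI.04 stock, 10 μL (0.7 ng p24) per mL of cell suspension. Mixed with medium carrying compound dilutions and kept at 37°C. After 3 days, p24 was measured in culture supernatants.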

[2] = test system: Human immunodeficiency virus 2; assay: Antiviral activity against HIV2 ROD infected in human CEM cells assessed as inhibition of virus-induced cytopathicity after 4 days; assay type: functional, organism-based; conditions: Human immunodeficiency virus 2, ISOLATE ROD, CCRF-CEM, 96 h
How it was run: (§2)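 Human CEM cells (~3 × 10^5 cells/mL) infected with 100 CCID50 per mL of HIV-1(IIIB) or HIV-2(ROD), then seeded into wells holding compound dilutions. Incubated 4 days at 37°C. Giant cell formation was scored microscopically.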

Human alphaherpesvirus 1 [3] = assay: Antiviral activity against acyclovir […]-resistant thymidine kinase-deficient HSV1 KOS infected in HEL cells assessed as inhibition of virus-induced cytopathicity; assay type: functional, organism-based; conditions: Human alphaherpesvirus 1, KOS; how it was run: as §1
Human alphaherpesvirus 1 [4] = assay: Antiviral activity against HSV1 KOS infected in HEL cells assessed as inhibition of virus-induced cytopathicity; assay type: functional, organism-based; conditions: Human alphaherpesvirus 1, KOS; how it was run: as §1
MT4 [5] = assay: Cytotoxicity against human MT4 cells assessed as decrease in cell viability; assay type: cell-based
How it was run: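 MT-4 viability was measured by automated propidium iodide-based cell counting, enumerating total and dead cells in untreated and compound-treated cultures.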

HEL = assay: Cytotoxicity against HEL cells assessed as inhibition of cell proliferation; assay type: cell-based; conditions: Homo sapiens
MT4 [6] = assay: Cytotoxicity against human MT4 cells assessed as inhibition of cell proliferation; assay type: cell-based
[7] = Cytotoxicity against HEL cells assessed as concentration required to cause alteration in cell alteration by microscopically; assay type: cell-based; conditions: human
[8] = test system: Human immunodeficiency virus 1; assay: Antiviral activity against HIV1 3B/Lai infected in human CEM cells assessed as inhibition of virus-induced cytopathicity after 4 days; assay type: functional, organism-based; conditions: Human immunodeficiency virus 1, 3B/Lai, CCRF-CEM, 96 h; how it was run: as §2
CCRF-CEM = assay: Cytotoxicity against human CEM cells assessed as decrease in cell viability; assay type: cell-based

SMILES	EC50 (Human alphaherpesvirus 2)	EC50 [1]	EC50 [2]	EC50 (Human alphaherpesvirus 1 [3])	EC50 (Human alphaherpesvirus 1 [4])	IC50 (MT4 [5])	IC50 (HEL)	CC50 (MT4 [6])	MCC [7]	EC50 [8]	IC50 (CCRF-CEM)
C[C@H](NP(=O)(OCCOCn1cnc2c(=O)[nH]c(N)nc21)Oc1ccccc1)C(=O)OCc1ccccc1 (stereo partly specified)	4 µM	5.7 µM	11 µM	15 µM	8 µM	33.8 µM	91 µM	> 150 µM	> 50 µM	16 µM	42 µM
COC(=O)[C@H](C)NP(=O)(OCCOCn1cnc2c(=O)[nH]c(N)nc21)Oc1cccc2ccccc12 (stereo partly specified)	10 µM	4.7 µM	13 µM	79 µM	16 µM	18.7 µM	> 100 µM	> 150 µM	> 50 µM	10 µM	–
COC(=O)[C@H](C)NP(=O)(OCCOCn1cnc2c(=O)[nH]c(N)nc21)Oc1ccccc1 (stereo partly specified)	16 µM	15 µM	26 µM	79 µM	20 µM	–	–	–	> 100 µM	17 µM	–
C[C@H](NP(=O)(OCCOCn1cnc2c(=O)[nH]c(N)nc21)Oc1cccc2ccccc12)C(=O)OCc1ccccc1 (stereo partly specified)	1.4 µM	0.8 µM	8.9 µM	10 µM	2 µM	> 150 µM	20 µM	–	≥ 20 µM	15 µM	–
CC(C)(NP(=O)(OCCOCn1cnc2c(=O)[nH]c(N)nc21)Oc1cccc2ccccc12)C(=O)OCc1ccccc1 (stereo unspecified)	1.6 µM	–	79 µM	3.2 µM	2.4 µM	–	> 100 µM	–	> 50 µM	≥ 100 µM	> 100 µM
CN(C)/C=N/c1nc2c(ncn2COCCOP(=O)(Oc2ccccc2)N2CCC[C@H]2C(=O)OCc2ccccc2)c(=O)[nH]1 (stereo partly specified)	–	30 µM	> 20 µM	–	–	> 150 µM	–	90 µM	–	> 20 µM	45 µM
CN(C)/C=N/c1nc2c(ncn2COCCOP(=O)(NC(C)(C)C(=O)OCc2ccccc2)Oc2ccccc2)c(=O)[nH]1 (stereo unspecified)	–	70 µM	> 100 µM	–	–	> 150 µM	–	> 150 µM	–	> 100 µM	> 100 µM
CCCOC(=O)[C@H](C)NP(=O)(OCCOCn1cnc2c(=O)[nH]c(N)nc21)Oc1cccc2ccccc12 (stereo partly specified)	1.9 µM	10 µM	24 µM	16 µM	5.5 µM	–	68 µM	–	≥ 50 µM	6.6 µM	–
COC(=O)[C@@H](NP(=O)(OCCOCn1cnc2c(=O)[nH]c(N)nc21)Oc1cccc2ccccc12)C(C)C (stereo partly specified)	> 100 µM	–	> 100 µM	> 100 µM	> 100 µM	–	–	–	> 100 µM	> 100 µM	> 100 µM
CN(C)/C=N/c1nc2c(ncn2COCCOP(=O)(NC(C)(C)C(=O)OCc2ccccc2)Oc2cccc3ccccc23)c(=O)[nH]1 (stereo unspecified)	–	15 µM	> 20 µM	–	–	140 µM	–	45 µM	–	> 20 µM	40 µM
COC(=O)[C@@H](NP(=O)(OCCOCn1cnc2c(=O)[nH]c(/N=C/N(C)C)nc21)Oc1cccc2ccccc12)C(C)C (stereo partly specified)	–	> 150 µM	> 100 µM	–	–	> 150 µM	–	> 150 µM	–	> 100 µM	> 100 µM
Nc1nc2c(ncn2COCCOP(=O)(NC(Cc2ccccc2)C(=O)OCc2ccccc2)Oc2ccccc2)c(=O)[nH]1 (stereo unspecified)	8 µM	16 µM	34 µM	–	17 µM	–	87 µM	–	> 50 µM	26 µM	–
CC(C)OC(=O)[C@H](C)NP(=O)(OCCOCn1cnc2c(=O)[nH]c(N)nc21)Oc1ccccc1 (stereo partly specified)	8.5 µM	> 150 µM	> 100 µM	27 µM	10 µM	> 150 µM	> 100 µM	> 150 µM	> 50 µM	–	> 100 µM
